Key:
[1] = Cmax in CD1 nu/nu mouse xenografted with human HCT116 cells at 875 mg/kg, po administered biweekly for 3 weeks; type: ADME, organism-based, HCT-116; parameters: dose 875 mg/kg, route oral; conditions: in vivo
Procedure, shortened: (§1)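 HCT116 cells (5 × 10^6 per mouse) injected subcutaneously into the right flank of CD1 nu/nu mice. Once tumors reached ~325 mm3, mice were randomized into groups of 12 and dosed orally for 21 days, once daily (qd) or biweekly (biw). Vehicle was 40% v/v PEG-400 plus 25% w/v HPβCD at 20 μL/g.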

[2] = Drug metabolism in rat hepatocytes; type: ADME, cell-based, Hepatocyte
Mus musculus [3] = experiment: Inhibition of HDAC in CD1 nu/nu mouse tumor xenografted with human HCT116 cells assessed as plasma drug level causing increase in H2BK5 acetylation at 200 mg/kg, po qd after 72 hrs by ELISA; type: functional, HCT-116
[4] = Oral bioavailability in Sprague-Dawley rat at 4 mg/kg; type: ADME, organism-based; conditions: in vivo
[5] = Volume of distribution at steady state in beagle dog at 0.5 mg/kg, iv; type: ADME, organism-based, Canis lupus familiaris; parameters: dose 0.5 mg/kg, route intravenous; conditions: in vivo, read-out: Vdss
Procedure, shortened: (§2)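 Intravenous dosing at 5 (mouse), 2 (rat), 0.5 (dog) and 0.5 (monkey) mg/kg. Plasma clearance, steady-state volume of distribution and half-life derived from the plasma profile.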

in vivo = conditions: CD1 nu/nu, mouse, po, 100 mg/kg
[6] = Volume of distribution at steady state in Sprague-Dawley rat at 2 mg/kg, iv; type: ADME, organism-based; parameters: dose 2 mg/kg, route intravenous; conditions: in vivo, read-out: Vdss; procedure, shortened: as §2
[7] = Drug metabolism in human hepatocytes assessed as carboxylic acid level; type: ADME, cell-based, Hepatocyte
Mus musculus [8] = experiment: Inhibition of HDAC in CD1 nu/nu mouse tumor xenografted with human HCT116 cells assessed as plasma drug level causing increase in H2BK5 acetylation at 100 mg/kg, po bid after 48 hrs by ELISA; type: functional, HCT-116
[9] = Half life in CD-1 mouse at 5 mg/kg, iv; type: ADME, organism-based; parameters: dose 5 mg/kg, route intravenous; conditions: in vivo; procedure, shortened: as §2
Mus musculus [10] = experiment: Inhibition of HDAC in CD1 nu/nu mouse tumor xenografted with human HCT116 cells assessed as plasma drug level causing increase in H2BK5 acetylation at 67 mg/kg, po tid after 72 hrs by ELISA; type: functional, HCT-116
[11] = AUC (0 to 24 hrs) in CD1 nu/nu mouse xenografted with human HCT116 cells at 525 mg/kg, po administered biweekly for 3 weeks; type: ADME, organism-based, HCT-116; parameters: time < 24 hr, dose 525 mg/kg, route oral; conditions: in vivo
Procedure, shortened: (§3)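 HCT116 cells (5 × 10^6/mouse) injected sc into right flank of CD1 nu/nu mice; at ~325 mm3 tumors, randomized into groups of 12. Oral dosing 21 days, once daily or biweekly, in 40% v/v PEG-400 and 25% w/v HPβCD at 20 μL/g. […] Tumor size by caliper.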

[12] = Oral bioavailability in rhesus monkey at 1 mg/kg; type: ADME, organism-based, Macaca mulatta; conditions: in vivo
[13] = Volume of distribution at steady state in CD-1 mouse at 5 mg/kg, iv; type: ADME, organism-based; parameters: dose 5 mg/kg, route intravenous; conditions: in vivo, read-out: Vdss; procedure, shortened: as §2
Mus musculus [14] = experiment: Inhibition of HDAC in CD1 nu/nu mouse tumor xenografted with human HCT116 cells assessed as plasma drug level causing increase in H2BK5 acetylation at 200 mg/kg, po qd after 8 hrs by ELISA; type: functional, HCT-116
[15] = Half life in rhesus monkey at 0.5 mg/kg, iv; type: ADME, organism-based, Macaca mulatta; parameters: dose 0.5 mg/kg, route intravenous; conditions: in vivo; procedure, shortened: as §2
[16] = Half life in Sprague-Dawley rat at 2 mg/kg, iv; type: ADME, organism-based; parameters: dose 2 mg/kg, route intravenous; conditions: in vivo; procedure, shortened: as §2
[17] = Cmax in CD1 nu/nu mouse xenografted with human HCT116 cells at 150 mg/kg, po qd for 3 weeks; type: ADME, organism-based, HCT-116; parameters: dose 150 mg/kg, route oral; conditions: in vivo; procedure, shortened: as §1
[18] = Cmax in CD1 nu/nu mouse xenografted with human HCT116 cells at 50 mg/kg, po qd for 3 weeks; type: ADME, organism-based, HCT-116; parameters: dose 50 mg/kg, route oral; conditions: in vivo; procedure, shortened: as §1
Mus musculus [19] = experiment: Inhibition of HDAC in CD1 nu/nu mouse tumor xenografted with human HCT116 cells assessed as plasma drug level causing increase in H2BK5 acetylation at 200 mg/kg, po qd after 24 hrs by ELISA; type: functional, HCT-116
[20] = Cmax in CD1 nu/nu mouse xenografted with human HCT116 cells at 525 mg/kg, po administered biweekly for 3 weeks; type: ADME, organism-based, HCT-116; parameters: dose 525 mg/kg, route oral; conditions: in vivo; procedure, shortened: as §1
[21] = Drug metabolism in human hepatocytes assessed as glucuronide conjugate level; type: ADME, cell-based, Hepatocyte
Mus musculus [22] = experiment: Inhibition of HDAC in CD1 nu/nu mouse tumor xenografted with human HCT116 cells assessed as plasma drug level causing increase in H2BK5 acetylation at 67 mg/kg, po tid after 48 hrs by ELISA; type: functional, HCT-116
Mus musculus [23] = experiment: Inhibition of HDAC in CD1 nu/nu mouse tumor xenografted with human HCT116 cells assessed as plasma drug level causing increase in H2BK5 acetylation at 100 mg/kg, po bid after 8 hrs by ELISA; type: functional, HCT-116
[24] = Plasma protein binding in rhesus monkey at 2 uM; type: ADME, cell-free, Macaca mulatta; conditions: read-out: PPB (converted)
Procedure, shortened: (§4)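 Plasma protein binding measured in mouse, rat, dog and monkey plasma at 2 μM compound.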

[25] = AUC (0 to 24 hrs) in CD1 nu/nu mouse xenografted with human HCT116 cells at 50 mg/kg, po qd for 3 weeks; type: ADME, organism-based, HCT-116; parameters: time < 24 hr, dose 50 mg/kg, route oral; conditions: in vivo; procedure, shortened: as §3
[26] = AUC (0 to 24 hrs) in CD1 nu/nu mouse xenografted with human HCT116 cells at 350 mg/kg, po administered biweekly for 3 weeks; type: ADME, organism-based, HCT-116; parameters: time < 24 hr, dose 350 mg/kg, route oral; conditions: in vivo; procedure, shortened: as §3
[27] = Drug metabolism in human hepatocytes assessed as oxidation of piperidine ring; type: ADME, cell-based, Hepatocyte
Mus musculus [28] = experiment: Inhibition of HDAC in CD1 nu/nu mouse tumor xenografted with human HCT116 cells assessed as plasma drug level causing increase in H2BK5 acetylation at 67 mg/kg, po tid after 1 hr by ELISA; type: functional, HCT-116
Mus musculus [29] = experiment: Inhibition of HDAC in CD1 nu/nu mouse tumor xenografted with human HCT116 cells assessed as plasma drug level causing increase in H2BK5 acetylation at 200 mg/kg, po qd after 1 hr by ELISA; type: functional, HCT-116
Mus musculus [30] = experiment: Dose normalized AUC in CD-1 mouse at 10 mg/kg, po; type: ADME, organism-based; parameters: dose 10 mg/kg, route oral; conditions: in vivo
[31] = Plasma protein binding in CD-1 mouse at 2 uM; type: ADME, cell-free; conditions: read-out: PPB (converted); procedure, shortened: as §4
Mus musculus [32] = experiment: Inhibition of HDAC in CD1 nu/nu mouse tumor xenografted with human HCT116 cells assessed as plasma drug level causing increase in H2BK5 acetylation at 67 mg/kg, po tid after 4 hrs by ELISA; type: functional, HCT-116
[33] = Cmax in CD1 nu/nu mouse xenografted with human HCT116 cells at 200 mg/kg, po qd for 3 weeks; type: ADME, organism-based, HCT-116; parameters: dose 200 mg/kg, route oral; conditions: in vivo; procedure, shortened: as §1

Cmax [1]: 56.4 µM
Drug metabolism [2]: metabolite_notdetected
bioavailability [4]: 28%
Vd [5]: 2.2 L/kg
concentration at 24 h (in vivo): 0.5 µM
Vd [6]: 0.7 L/kg
Drug metabolism [7]: metabolite_notdetected
half-life [9]: 2 h
AUC at 24 h [11]: 808 µM·h
bioavailability [12]: 100%
Vd [13]: 2.1 L/kg
half-life [15]: 7.1 h
half-life [16]: 4.2 h
Cmax [17]: 16.6 µM
Cmax [18]: 3.5 µM
Cmax [20]: 56.8 µM
Drug metabolism [21]: metabolite_notdetected
fraction unbound at 2 µM [24]: 0.016
AUC at 24 h [25]: 40 µM·h
AUC at 24 h [26]: 566 µM·h
Drug metabolism [27]: metabolite_notdetected
AUC/dose (Mus musculus [30]): 1.1 µM·kg·h/mg
fraction unbound at 2 µM [31]: 0.015
Cmax [33]: 40.4 µM
Compound: Nc1ccc(-c2cccs2)cc1NC(=O)c1ccc(N2CCC3(CC2)CNC(=O)O3)nc1
INH (Mus musculus [3]): 0.3 µM
INH (Mus musculus [8]): 0.3 µM
INH (Mus musculus [10]): 0.3 µM
INH (Mus musculus [14]): 9.5 µM
INH (Mus musculus [19]): 0.2 µM
INH (Mus musculus [22]): 0.1 µM
INH (Mus musculus [23]): 9.9 µM
INH (Mus musculus [28]): 14.9 µM
INH (Mus musculus [29]): 11.9 µM
INH (Mus musculus [32]): 13.8 µM

— ChEMBL document CHEMBL3286368, “Delayed and Prolonged Histone Hyperacetylation with a Selective HDAC1/HDAC2 Inhibitor” (ACS Med Chem Lett, 2014)
